# Key:
# Format in all cases: functional
# [1] = system: NCI-H226; assay: Antitumor activity against human NCI-H226 cells; conditions: for TGI: read-out: pTGI (converted)
# Procedure, shortened: (§1)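 Run by the NCI in its in vitro disease-oriented screen of about 60 human tumour cell lines. For each line it reports pGI50 (50% net growth inhibition), pTGI (total growth inhibition) and pLC50 (50% net cell death), each as –log molar concentration. Where an effect was not reached within the tested range, the highest tested concentration was used.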
# [2] = system: NCI-H460; assay: Antitumor activity against human NCI-H460 cells; conditions: for CC50: read-out: Log LC50 (the source's name) (converted); for TGI: read-out: pTGI (converted); procedure, shortened: as §1
# [3] = system: HCC 2998; assay: Antitumor activity against human HCC2998 cells; conditions: for TGI: read-out: pTGI (converted); procedure, shortened: as §1
# [4] = system: HCT-116; assay: Antitumor activity against human HCT116 cells; conditions: for TGI: read-out: pTGI (converted); procedure, shortened: as §1
# [5] = system: KM12; assay: Antitumor activity against human KM12 cells; conditions: for TGI: read-out: pTGI (converted); procedure, shortened: as §1
# [6] = system: SF-539; assay: Antitumor activity against human SF539 cells; conditions: for TGI: read-out: pTGI (converted); procedure, shortened: as §1
# [7] = system: SNB-19; assay: Antitumor activity against human SNB19 cells; conditions: for CC50: read-out: Log LC50 (the source's name) (converted); for TGI: read-out: pTGI (converted); procedure, shortened: as §1
# [8] = system: SNB-75; assay: Antitumor activity against human SNB75 cells; conditions: Homo sapiens, SNB-75; for TGI: read-out: pTGI (converted); procedure, shortened: as §1
# [9] = system: LOX IMVI; assay: Antitumor activity against human LOXIMVI cells; conditions: for TGI: read-out: pTGI (converted); procedure, shortened: as §1
# [10] = system: SK-MEL-5; assay: Antitumor activity against human SKMEL5 cells; conditions: for TGI: read-out: pTGI (converted); procedure, shortened: as §1
# [11] = system: UACC-257; assay: Antitumor activity against human UACC257 cells; conditions: for TGI: read-out: pTGI (converted)
# Procedure, shortened: (§2)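 NCI 60-cell-line screen. Parameters were GI50 (50% net growth inhibition), TGI and LC50, each reported as –log molar concentration. Where an effect was not reached within the tested range, the highest tested concentration was used in the calculation.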
# [12] = system: IGROV-1; assay: Antitumor activity against human IGROV1 cells; conditions: for CC50: read-out: Log LC50 (the source's name) (converted); for TGI: read-out: pTGI (converted); procedure, shortened: as §1
# [13] = system: OVCAR-4; assay: Antitumor activity against human OVCAR4 cells; conditions: for TGI: read-out: pTGI (converted); procedure, shortened: as §1
# [14] = system: OVCAR-5; assay: Antitumor activity against human OVCAR5 cells; conditions: for TGI: read-out: pTGI (converted); procedure, shortened: as §1
# [15] = system: 786-0; assay: Antitumor activity against human 786-0 cells; conditions: for CC50: read-out: Log LC50 (the source's name) (converted); for TGI: read-out: pTGI (converted); procedure, shortened: as §1
# [16] = system: BT-549; assay: Antitumor activity against human BT549 cells; conditions: for TGI: read-out: pTGI (converted); procedure, shortened: as §1
# [17] = system: MCF7; assay: Cell viability against human MCF7 cells at 10 uM
# [18] = system: CCRF-CEM; assay: Antitumor activity against human CCRF-CEM cells; conditions: for TGI: read-out: pTGI (converted); procedure, shortened: as §1
# [19] = system: SR; assay: Antitumor activity against human SR cells; conditions: for TGI: read-out: pTGI (converted); procedure, shortened: as §2
# [20] = system: A549; assay: Antitumor activity against human A549 cells; conditions: for CC50: read-out: Log LC50 (the source's name) (converted); for TGI: read-out: pTGI (converted); procedure, shortened: as §1
# [21] = system: EKVX; assay: Antitumor activity against human EKVX cells; conditions: for TGI: read-out: pTGI (converted); procedure, shortened: as §1
# [22] = system: MCF7; assay: Antitumor activity against human MCF7 cells; conditions: for TGI: read-out: pTGI (converted); procedure, shortened: as §1
# [23] = Antitumor activity against human […] cells; conditions: for TGI: read-out: pTGI (converted); procedure, shortened: as §1
# [24] = system: CCRF-CEM; assay: Growth inhibition of human vinblastine-resistant CEM cells after 72 hrs by MTT assay
# Procedure, shortened: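 Growth inhibition by MTT after 72 h incubation. Resistant sublines: LoVoDoxo and MCF-7 MDR were kept in 0.1 µg/mL doxorubicin; CEMVbl-100 was selected against vinblastine. GI50 given as mean ± SEM of three independent experiments. Resistance index is resistant-line GI50 over parental GI50.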
# [25] = system: CCRF-CEM; assay: Resistance index, Ratio of GI50 for human vinblastine-resistant CEM cells to GI50 for human CEM cells
smiles,measurement,setting,value
Cc1cccc2c1[nH]c(=O)c1c3ccccc3cn21,GI50,[1],3.24 µM
same,LC50 (50% net cell kill),[1],> 100 µM
same,TGI,[1],27.5 µM
same,GI50,[2],1.91 µM
same,CC50,[2],31.6 µM
same,TGI,[2],10 µM
same,GI50,[3],4.57 µM
same,LC50,[3],40.7 µM
same,TGI,[3],16.2 µM
same,GI50,[4],2.69 µM
same,LC50,[4],33.9 µM
same,TGI,[4],11.7 µM
same,GI50,[5],3.39 µM
same,LC50 (50% net cell death),[5],> 100 µM
same,TGI,[5],22.9 µM
same,GI50,[6],3.89 µM
same,LC50 (50% net cell kill),[6],40.7 µM
same,TGI,[6],15.8 µM
same,GI50,[7],15.5 µM
same,CC50,[7],> 100 µM
same,TGI,[7],47.9 µM
same,GI50,[8],30.9 µM
same,LC50,[8],> 100 µM
same,TGI,[8],> 100 µM
same,GI50,[9],6.17 µM
same,LC50 (50% net cell kill),[9],42.7 µM
same,TGI,[9],18.2 µM
same,GI50,[10],11.7 µM
same,LC50,[10],49 µM
same,TGI,[10],24 µM
same,GI50,[11],16.6 µM
same,LC50,[11],> 100 µM
same,TGI,[11],93.3 µM
same,GI50,[12],3.72 µM
same,CC50,[12],> 100 µM
same,TGI,[12],> 100 µM
same,GI50,[13],6.76 µM
same,LC50 (50% net cell kill),[13],> 100 µM
same,TGI,[13],> 100 µM
same,GI50,[14],17.8 µM
same,LC50 (50% net cell death),[14],> 100 µM
same,TGI,[14],66.1 µM
same,GI50,[15],5.89 µM
same,CC50,[15],> 100 µM
same,TGI,[15],32.4 µM
same,GI50,[16],12 µM
same,LC50 (50% net cell kill),[16],> 100 µM
same,TGI,[16],58.9 µM
same,Activity,[17],27%
same,GI50,[18],1.2 µM
same,LC50,[18],74.1 µM
same,TGI,[18],12.6 µM
same,GI50,[19],1.55 µM
same,LC50,[19],12.6 µM
same,TGI,[19],4.17 µM
same,GI50,[20],5.01 µM
same,CC50,[20],> 100 µM
same,TGI,[20],> 100 µM
same,GI50,[21],5.62 µM
same,LC50 (50% net cell kill),[21],> 100 µM
same,TGI,[21],44.7 µM
same,GI50,[22],< 0.01 µM
same,LC50 (50% net cell kill),[22],39.8 µM
same,TGI,[22],12.6 µM
same,GI50,[23],2.4 µM
same,LC50,[23],> 100 µM
same,TGI,[23],17.4 µM
same,GI50,[24],3 µM
same,RatioGI50,[25],1.04
O=c1[nH]c2cc(Cl)c(Cl)cc2n2cc3ccccc3c12,GI50,[1],18.6 µM
same,LC50 (50% net cell kill),[1],69.2 µM
same,TGI,[1],35.5 µM
same,GI50,[2],18.6 µM
same,CC50,[2],57.5 µM
same,TGI,[2],33.1 µM
same,GI50,[3],0.813 µM
same,LC50,[3],43.7 µM
same,TGI,[3],18.6 µM
same,GI50,[4],20.9 µM
same,LC50,[4],58.9 µM
same,TGI,[4],35.5 µM
same,GI50,[5],17.4 µM
same,LC50 (50% net cell death),[5],56.2 µM
same,TGI,[5],30.9 µM
same,GI50,[6],19.1 µM
same,LC50 (50% net cell kill),[6],81.3 µM
same,TGI,[6],39.8 µM
same,GI50,[7],21.9 µM
same,CC50,[7],> 100 µM
same,TGI,[7],56.2 µM
same,GI50,[8],21.4 µM
same,LC50,[8],> 100 µM
same,TGI,[8],53.7 µM
same,GI50,[9],17.4 µM
same,LC50 (50% net cell kill),[9],56.2 µM
same,TGI,[9],30.9 µM
same,GI50,[10],20 µM
same,LC50,[10],87.1 µM
same,TGI,[10],41.7 µM
same,GI50,[11],20.4 µM
same,LC50,[11],> 100 µM
same,TGI,[11],49 µM
same,GI50,[12],17.4 µM
same,CC50,[12],56.2 µM
same,TGI,[12],30.9 µM
same,GI50,[13],20.4 µM
same,LC50 (50% net cell kill),[13],> 100 µM
same,TGI,[13],50.1 µM
same,GI50,[14],17 µM
same,LC50 (50% net cell death),[14],55 µM
same,TGI,[14],30.9 µM
same,GI50,[15],25.1 µM
same,CC50,[15],63.1 µM
same,TGI,[15],39.8 µM
same,GI50,[16],26.3 µM
same,LC50 (50% net cell kill),[16],> 100 µM
same,TGI,[16],57.5 µM
same,Activity,[17],10%
same,GI50,[18],21.9 µM
same,LC50,[18],> 100 µM
same,TGI,[18],49 µM
same,GI50,[19],17.4 µM
same,LC50,[19],87.1 µM
same,TGI,[19],38.9 µM
same,GI50,[20],19.1 µM
same,CC50,[20],63.1 µM
same,TGI,[20],34.7 µM
same,GI50,[21],21.9 µM
same,LC50 (50% net cell kill),[21],87.1 µM
same,TGI,[21],43.7 µM
same,GI50,[22],21.4 µM
same,LC50 (50% net cell kill),[22],72.4 µM
same,TGI,[22],39.8 µM
same,GI50,[23],17.4 µM
same,LC50,[23],61.7 µM
same,TGI,[23],32.4 µM
same,GI50,[24],1.9 µM
same,RatioGI50,[25],0.86

# — ChEMBL document CHEMBL1144782, “Isoindolo[2,1-a]quinoxaline derivatives, novel potent antitumor agents with dual inhibition of tubulin polymerization and topoisomerase I” (2008)
